What was measured:
Rh18 cell line = experiment: DIMSCAN in vitro cytotoxicity testing, Rh18; format: cell-based
Procedure, shortened: (§1)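 Test compound incubated with cells of a 24-line pediatric cancer panel for 96 h at 0.1 nM to 1 μM, then assessed by DIMSCAN. Relative IC50 (rIC50) derived per line. Panel comparison value is the panel rIC50 divided by the rIC50 of each cell line.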

BT-12 cell line = experiment: DIMSCAN in vitro cytotoxicity testing, BT-12; format: cell-based
Procedure, shortened: as §1

CHLA-266 cell line = experiment: DIMSCAN in vitro cytotoxicity testing, CHLA-266; format: cell-based
Procedure, shortened: as §1

TC-71 cell line = experiment: DIMSCAN in vitro cytotoxicity testing, TC-71; format: cell-based
Procedure, shortened: as §1

CHLA-10 cell line = experiment: DIMSCAN in vitro cytotoxicity testing, CHLA-10; format: cell-based
Procedure, shortened: as §1

CHLA-90 cell line = experiment: DIMSCAN in vitro cytotoxicity testing, CHLA-90; format: cell-based
Procedure, shortened: as §1

COG-LL-317 cell line = experiment: DIMSCAN in vitro cytotoxicity testing, COG-LL-317; format: cell-based
Procedure, shortened: as §1

RS4;11 cell line = experiment: DIMSCAN in vitro cytotoxicity testing, RS4; format: cell-based
Procedure, shortened: as §1

Kasumi-1 cell line = experiment: DIMSCAN in vitro cytotoxicity testing, Kasumi-1; format: cell-based
Procedure, shortened: as §1

Karpas-299 cell line = experiment: DIMSCAN in vitro cytotoxicity testing, Karpas-299; format: cell-based
Procedure, shortened: as §1

Ramos-RA1 cell line = experiment: DIMSCAN in vitro cytotoxicity testing, Ramos-RA1; format: cell-based
Procedure, shortened: as §1

KT-10 Wilms xenograft = experiment: PPTP in vivo xenograft testing, KT-10; set-up: species or system mice
TC-71 Ewing xenograft = experiment: PPTP in vivo xenograft testing, TC-71; set-up: species or system mice
CHLA258 Ewing xenograft = experiment: PPTP in vivo xenograft testing, CHLA258; set-up: species or system mice; settings: 1 mg/kg IP
[1] = 1 mg/kg IP Q4Dx3 repeated at Day 21

`C=C1C[C@@H]2CC[C@@]34C[C@H]5O[C@H]6[C@@H](O3)[C@H]3O[C@H](CC[C@@H]3O[C@H]6[C@H]5O4)CC(=O)C[C@@H]3[C@@H](OC)[C@@H](C[C@H](O)CN)O[C@H]3C[C@H]3O[C@@H](CC[C@@H]1O2)C[C@@H](C)C3=C` [Eribulin] was tested, and the IC50 (Rh18 cell line; Homo sapiens, Rh18, 96 h, read-out: rIC50) was 0.83 nM, the “Panel rIC50/Line rIC50” value (Rh18 cell line; Rh18) was 0.33 and the Relative in/out% (Rh18 cell line; Rh18) was −53%. For the same compound, the “Ymin % (observed)” value (Rh18 cell line; Rh18) was 20.92%, the “Panel rIC50/Line rIC50” value (BT-12 cell line; BT-12) was 1.83 and the Relative in/out% (BT-12 cell line; BT-12) was −74%. For the same compound, the “Ymin % (observed)” value (BT-12 cell line; BT-12) was 2.12%, the IC50 (BT-12 cell line; Homo sapiens, BT-12, 96 h, read-out: rIC50) was 0.15 nM and the “Panel rIC50/Line rIC50” value (CHLA-266 cell line; CHLA-266) was 0.71. The Relative in/out% (CHLA-266 cell line; CHLA-266) was −79%, the “Ymin % (observed)” value (CHLA-266 cell line; CHLA-266) was 5.54% and the IC50 (CHLA-266 cell line; Homo sapiens, CHLA-266, 96 h, read-out: rIC50) was 0.38 nM. For the same compound, the “Panel rIC50/Line rIC50” value (TC-71 cell line; TC-71) was 2.45, the Relative in/out% (TC-71 cell line; TC-71) was −99% and the “Ymin % (observed)” value (TC-71 cell line; TC-71) was 0.01%. The IC50 (TC-71 cell line; TC-71, 96 h, read-out: rIC50) was 0.11 nM, the IC50 (CHLA-10 cell line; 96 h, read-out: rIC50) was 0.11 nM and the “Panel rIC50/Line rIC50” value (CHLA-10 cell line; CHLA-10) was 2.58. For the same compound, the Relative in/out% (CHLA-10 cell line; CHLA-10) was −28%, the “Ymin % (observed)” value (CHLA-10 cell line; CHLA-10) was 4.54% and the IC50 (CHLA-90 cell line; 96 h, read-out: rIC50) was 1.77 nM. For the same compound, the “Panel rIC50/Line rIC50” value (CHLA-90 cell line; CHLA-90) was 0.15, the Relative in/out% (CHLA-90 cell line; CHLA-90) was −67% and the “Ymin % (observed)” value (CHLA-90 cell line; CHLA-90) was 9.26%. The IC50 (COG-LL-317 cell line; 96 h, read-out: rIC50) was under 0.1 nM, the “Panel rIC50/Line rIC50” value (COG-LL-317 cell line; COG-LL-317) was over 2.74 and the Relative in/out% (COG-LL-317 cell line; COG-LL-317) was −99%. For the same compound, the “Ymin % (observed)” value (COG-LL-317 cell line; COG-LL-317) was 0.03%, the IC50 (RS4;11 cell line; Homo sapiens, RS4-11, 96 h, read-out: rIC50) was under 0.1 nM and the “Panel rIC50/Line rIC50” value (RS4;11 cell line; RS4;11) was over 2.74. For the same compound, the Relative in/out% (RS4;11 cell line; RS4;11) was −99%, the “Ymin % (observed)” value (RS4;11 cell line; RS4;11) was 0.22% and the IC50 (Kasumi-1 cell line; Homo sapiens, Kasumi 1, 96 h, read-out: rIC50) was 4.11 nM. The “Panel rIC50/Line rIC50” value (Kasumi-1 cell line; Kasumi-1) was 0.07, the Relative in/out% (Kasumi-1 cell line; Kasumi-1) was −86% and the “Ymin % (observed)” value (Kasumi-1 cell line; Kasumi-1) was 3.92%. For the same compound, the IC50 (Karpas-299 cell line; Homo sapiens, KARPAS-299, 96 h, read-out: rIC50) was under 0.1 nM, the “Panel rIC50/Line rIC50” value (Karpas-299 cell line; Karpas-299) was over 2.74 and the Relative in/out% (Karpas-299 cell line; Karpas-299) was −100%. The “Ymin % (observed)” value (Karpas-299 cell line; Karpas-299) was 0.03%, the IC50 (Ramos-RA1 cell line; 96 h, read-out: rIC50) was under 0.1 nM and the “Panel rIC50/Line rIC50” value (Ramos-RA1 cell line; Ramos-RA1) was over 2.74. For the same compound, the Relative in/out% (Ramos-RA1 cell line; Ramos-RA1) was −100%, the “Ymin % (observed)” value (Ramos-RA1 cell line; Ramos-RA1) was 0.00% and the EFS activity (KT-10 Wilms xenograft; 1 mg/kg IP) was “High (High activity requires: (a) an EFS T/C >2; (b) a significant difference in EFS distributions, and (c) a net reduction in median tumor volume for animals in the treated group at the end of treatment as compared to at treatment initiation)”. For the same compound, the Response activity (KT-10 Wilms xenograft; 1 mg/kg IP) was “High (A high level of activity is indicated by a score of 6 or more)”, the T/C volume activity (KT-10 Wilms xenograft; 1 mg/kg IP) was “High (High activity = T/C ≤0.15)” and the “EFS T/C” value (KT-10 Wilms xenograft; [1]) was over 3.7. The “Median final RTV (CD45%)” value (KT-10 Wilms xenograft; [1]) was 0.0, the “Tumor volume T/C” value (KT-10 Wilms xenograft; 1 mg/kg IP, Day 21 or earlier) was 0.01 and the Response activity (TC-71 Ewing xenograft; 1 mg/kg IP) was “High (A high level of activity is indicated by a score of 6 or more)”. For the same compound, the T/C volume activity (TC-71 Ewing xenograft; 1 mg/kg IP) was “Int (Intermediate activity = T/C ≤0.45 but >0.15)”, the “EFS T/C” value (TC-71 Ewing xenograft; [1]) was over 1.5 and the “Median final RTV (CD45%)” value (TC-71 Ewing xenograft; [1]) was 2.3. The “Tumor volume T/C” value (TC-71 Ewing xenograft; 1 mg/kg IP, Day 21 or earlier) was 0.19 and the EFS activity (CHLA258 Ewing xenograft) was “High (High activity requires: (a) an EFS T/C >2; (b) a significant difference in EFS distributions, and (c) a net reduction in median tumor volume for animals in the treated group at the end of treatment as compared to at treatment initiation)”.

Reference: paper PMC4263960 (Pediatric blood & cancer, 2013)
